# Compound activity from PubChem.
# UCH37 DUB inh = blocks the human deubiquitinase UCH37; Q9Y5K5; purified proteasome/UCH37, Ub-AMC cleavage fluorescence; inhibition, % (concentration not given with the values); 0.33% of 330,000 active; AID 588478;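 active = mean inhibition over replicate wells above about 20%, limit read from the data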;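 note: 0% = compound-free wells with enzyme and 100% = wells lacking proteasome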
# Target sequence (Q9Y5K5 whole entry, looked up): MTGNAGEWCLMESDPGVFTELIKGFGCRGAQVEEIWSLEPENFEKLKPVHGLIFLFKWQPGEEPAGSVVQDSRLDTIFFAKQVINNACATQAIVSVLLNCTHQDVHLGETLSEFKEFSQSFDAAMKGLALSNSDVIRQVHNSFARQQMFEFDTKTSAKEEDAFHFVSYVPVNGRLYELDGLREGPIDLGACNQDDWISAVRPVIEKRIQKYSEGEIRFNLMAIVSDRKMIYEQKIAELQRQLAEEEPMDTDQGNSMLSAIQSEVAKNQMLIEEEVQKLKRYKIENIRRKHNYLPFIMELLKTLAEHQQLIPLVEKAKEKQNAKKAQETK
#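 System: Proteasome-associated human UCH37 deubiquitinase; Input: 0.15 nM proteasome in added enzyme buffer; Also added: Ub-AMC substrate from 1 µM stock; Incubation: 30 min compound-proteasome preincubation then 25 min substrate reaction, room temperature; Detection: fluorescence, ex 355 nm, em 460 nm; Read-out: % inhibition of Ub-AMC cleavage fluorescence; Benchmarks: no-proteasome and no-compound wells.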
# Neddylation inh = blocks human cullin neddylation. P61081+Q13564. TR-FRET cullin neddylation, biochemical. inhibition, % at 25 µM. 0.58% of 360,000 active. AID 651699; in the data active = inhibition above about 36%
# UBC9 SUMO inh = SUMOylation inhibition | 0.36% of 290,000 active | AID 2006 | P63279 | HTRF SUMOylation assay, SAE1/SAE2 + UBC9, in vitro | inhibition, % at 35 µM; in the data active = inhibition above about 50%, passing the limit was not always enough
# Target sequence (P63279 whole entry, looked up): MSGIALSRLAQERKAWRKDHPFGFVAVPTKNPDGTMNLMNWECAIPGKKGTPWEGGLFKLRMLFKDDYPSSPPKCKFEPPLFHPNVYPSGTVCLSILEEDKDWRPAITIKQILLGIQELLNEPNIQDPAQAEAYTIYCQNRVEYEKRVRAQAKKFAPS
# CTSL1 counter = cathepsin L1 inhibition, PFM18AAP counter-screen | recombinant F. hepatica cathepsin L1, Z-Leu-Arg-MCA fluorescence | inhibition, % at 5.96 µM | 0.49% of 300,000 active | AID 1906;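 active = inhibition above the mean of all tested compounds plus 3 SD, set per screening campaign, cut at about 17% in these data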;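 note: 0% = plate median of test compound wells and 100% = 1 µM Z-Phe-Ala-diazomethylketone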
# Active calls of the source: *; i = inactive; nt = not tested or not shown. Compounds with a hit are over-represented: about 1.4% of the library has one in this group of screens.
SMILES,UCH37 DUB inh,Neddylation inh,UBC9 SUMO inh,CTSL1 counter
COc1cccc(CCC(=O)O)c1OC,2,-4,nt,19*
Cc1cccc(N(CC(=O)NC(C)(C)C)C(=O)CCC(=O)Nc2ccccn2)c1,6,-13,8,18*
CCCCn1c(NC(=O)c2ccco2)c(S(=O)(=O)c2ccc(C)cc2)c2nc3ccccc3nc21,-206,nt,100*,nt
S=c1[nH]nc(C2CCCCC2)n1N=Cc1ccccc1Br,3,nt,nt,nt
CC1(C)Cc2c(C#N)c(NCCN3CCOCC3)nc(-c3ccco3)c2CO1,-78,-111,-5,2
CC(=O)c1c(-c2ccccc2)[nH]c2ccccc12,3,2,13,-1
CCN1C(=O)c2cccc3c(S(=O)(=O)Nc4ccccn4)ccc1c23,-11,31,6,0
Cn1cncc1C#Cc1ccc2cc(CCCO)oc(=O)c2c1,-12,45*,nt,nt
O=C(CC(c1ccccc1)c1ccccc1O)NCc1ccccc1 (stereo not given),-1,-4,5,18*
O=C(C#Cc1cccc([N+](=O)[O-])c1)c1ccccc1,5,4,8,22*
COc1ccc(C[C@](C)(N)C(=O)O)cc1OC,0,-10,nt,-3
COCCCn1c(C(=O)N2CC(C)OC(C)C2)cc2c(=O)n3ccccc3nc21 (stereo not given),i,nt,54*,1
O=C(c1cccc(Br)c1)N1CCN(c2ccc(N3CCOCC3)nn2)CC1,-156,50*,nt,18*
CC(C)=NOc1cc(NC(=O)CCl)cc([N+](=O)[O-])c1,4,-29,4,79*
COc1ccc(/C=N/NC(=O)c2ccc(CN3C(=O)c4cccc5cccc3c45)cc2)cc1O,nt,nt,18,2
O=C(NN=Cc1ccccc1F)c1ccc(COc2ccccc2Cl)o1,1,nt,nt,nt
C#CCOCCOCCOCCNc1nc(N2CCN(C(=O)[C@H]([C@@H](C)CC)n3cc([C@@H](N)Cc4ccc(O)cc4)nn3)CC2)nc(N2CCN(C(=O)[C@H](Cc3cc4ccccc4[nH]3)n3cc([C@@H](N)CC(C)C)nn3)CC2)n1,nt,-11,nt,51*
Nc1c(N(CCC2=CCCCC2)C(=O)COc2ccc(F)cc2)c(=O)[nH]c(=O)n1Cc1ccccc1,24*,-11,nt,nt
COc1ccc(C(=O)NN=Cc2ccc(OC)c(COc3ccc(F)cc3)c2)cc1,-3,nt,nt,nt
CSCCC(NC(=O)C1CCC(C)CC1)C(=O)NCCN1CCOCC1 (stereo not given),3,1,17,38*
Oc1ccc(C=NNc2ccc(C(F)(F)F)cn2)cc1O,-13,nt,nt,nt
Cc1cccn2c(=O)c3cc(C(=O)NC4CCCCCC4)sc3nc12,-314,nt,55*,3
O=C(C(=O)c1ccc(O)c(O)c1)c1ccc(O)c(O)c1,24*,-7,nt,nt
COCc1cc(C)nc(NN=Cc2ccc(-c3ccc(Cl)cc3[N+](=O)[O-])o2)c1C#N,9,nt,nt,nt
Cc1cc2nc3c(=O)[nH]c(=S)[nH]c3nc2cc1NC(=O)C(F)(F)F,10,-56,60*,8
SMILES,UCH37 DUB inh,Neddylation inh,UBC9 SUMO inh,CTSL1 counter
O=C(NN=Cc1c(F)c(F)c(F)c(F)c1F)c1ccc(-c2ccccc2)cc1,2,nt,nt,nt
Nc1nc(-c2ccc(S(=O)(=O)N3CCCCC3)cc2)cs1,-25,45*,nt,nt
CC1CCCC(NC(=O)COC(=O)c2ccc(Br)o2)C1C (stereo not given),0,7,nt,nt
CCOc1ccc(NC(=O)Nc2ccc3nsnc3c2)cc1,-4,-17,22,4
CC(=O)Nc1ccc(NC(=NS(=O)(=O)c2ccccc2)c2ccccc2)cc1,0,nt,nt,nt
COc1ccc(C(=O)c2nccc3cc(OC)c(OC)cc23)cc1OC,48*,-41,nt,nt
O=C(CN1C(=O)NC2NC(=O)NC21)NN=Cc1ccccc1O (stereo not given),-56,nt,nt,nt
CCOC(=O)C(=NNc1ccccc1[N+](=O)[O-])c1csc(Nc2ccccc2)n1,9,nt,nt,nt
CC(C)CCNC(=O)[C@H](CC(C)C)NC(=O)[C@H]1O[C@@H]1C(=O)O,nt,nt,-6,111*
Cc1ccsc1C=Nn1c(COc2ccccc2)n[nH]c1=S,7,nt,nt,nt
C=CCOc1ccc(/C(O)=C2\C(=O)C(=O)N(CCN(C)C)C2c2cccs2)cc1 (stereo not given),24*,-143,1,-2
COC(=O)CC=N/N=C1/NC(=O)/C(=C/C(=O)O)S1,5,nt,nt,nt
COc1ccc(-c2ccnc3cc(C(=O)O)nn23)cc1,-199,53*,44,3
CC(C)n1ncc2c(C(=O)NCCc3ccc(F)cc3)cc(C3CC3)nc21,-9,59*,nt,nt
CCn1nc(C)c(C=NNC(=O)c2ccoc2C)c1C,4,nt,nt,nt
CC(C)C(NC(=O)c1ccco1)C(=O)NCC(c1ccco1)N(C)C (stereo not given),1,2,24,63*
N#Cc1cccnc1N1CCN(C(=O)c2ccc3c(c2)S(=O)(=O)c2ccccc2C3=O)CC1,4,-78,nt,1
CC(=NNC(=O)c1csc(C)c1C)c1ccc(Cl)s1,2,nt,nt,nt
Cc1c2c(=O)n(-c3nc4ccccc4s3)nc-2cc(O)n1Cc1ccccc1,1,41*,57,nt
Nc1ccc2c(c1)C(=O)c1ccccc1-2,5,-21,nt,-1
COCCn1c(=NC(=O)c2sc3ccccc3c2Cl)sc2cc(S(N)(=O)=O)ccc21,nt,-118,13,22*
Cc1ccc(-c2nnc(Nc3ccc(CC(N)=O)cc3)c3ccccc23)cc1S(N)(=O)=O,1,19,12,-2
Cc1occc1C(=O)N/N=C/C=C/c1ccc(N(C)C)cc1,nt,40*,18,2
Cc1sc2ncnc(N/N=C/c3ccccc3O)c2c1C,nt,50*,-67,6
Cc1occc1C(=O)N/N=C/c1ccc(N(C)C)cc1,nt,39*,17,3
SMILES,UCH37 DUB inh,Neddylation inh,UBC9 SUMO inh,CTSL1 counter
C=CCn1c(C)cc(C2=NNC(=Nc3ccc(C)cc3)SC2)c1C,29*,0,6,4
O=S1(=O)CCC(NC(=S)NCCNC(=S)NC2CCS(=O)(=O)C2)C1 (stereo not given),3,4,-5,0
CC1(CC(=O)N/N=C/c2cc3c(cc2Br)OCO3)OCCO1,nt,-14,-2,17*
NCCC(=O)NC[C@H]1O[C@@H](n2cnc3c(N)ncnc32)[C@H](O)[C@@H]1O,-1,-5,nt,nt
CC(=NOCON=C(C)c1ccc(F)cc1F)c1ccc(F)cc1F,2,nt,nt,nt
CCC(C)[C@H](NC(=O)[C@@H]1CSC2c3ccccc3C(=O)N21)C(=O)NCc1ccco1 (stereo not given in full),1,4,4,81*
CCOC(=O)c1c(NC(=O)C(=O)NN=Cc2ccc(O)c(OC)c2)sc2c1CCCCC2,-7,nt,nt,nt
O=C(O)c1sccc1S(=O)(=O)N1CCCCC1,nt,-5,nt,nt
C1CCc2nc3c(nc2C1)CCCC3,-1,0,7,1
CCC(=O)N1N=C(c2c(-c3ccccc3)c3cc(Cl)ccc3[nH]c2=O)CC1c1ccco1 (stereo not given),-127,30,54*,1
CCC(C)C(NC(=O)OC(C)(C)C)C(=O)NCc1ccco1 (stereo not given),3,3,3,20*
O=S(=O)(O)c1cc(O)c2cc(Nc3ccccc3)ccc2c1,-91,44*,nt,nt
O=C(Cn1cnc2ccccc2c1=O)Nc1nc2ccccc2s1,-5,-60,18,0
c1csc(CNc2ncnc3ccc(-c4ccc5c(c4)OCCO5)cc23)c1,-8,36*,nt,nt
C[n+]1cccc2cccc([O-])c21,4,55*,98,nt
Cc1ccccc1/C=N/Nc1ccnc2cc(Cl)ccc12,nt,31,-8,-1
